We go through 8 molecules from ChEMBL document CHEMBL1145492, “Comparison of the phosphorylation of 4'-ethynyl 2',3'-dihydro-3'-deoxythymidine with that of other anti-human immunodeficiency virus thymidine analogs” (Antimicrob Agents Chemother, 2007).

For test [1], the target named is T1, Thymidylate kinase (Homo sapiens) (UniProt P23919).
T1 sequence (whole entry): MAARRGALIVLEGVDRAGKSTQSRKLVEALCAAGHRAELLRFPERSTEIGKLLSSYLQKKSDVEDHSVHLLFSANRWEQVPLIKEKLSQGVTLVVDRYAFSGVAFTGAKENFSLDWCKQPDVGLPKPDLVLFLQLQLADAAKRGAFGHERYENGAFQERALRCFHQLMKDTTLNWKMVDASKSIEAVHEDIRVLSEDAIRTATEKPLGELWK
In words: Ratio of Kcat to Km of human recombinant TMPK relative to […]. The gist of the method: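 Substrate ranges were TMP 6.25–100 μM and analog MPs 6.25–250 μM. Reactions were stopped at various times with TCA and neutralized with trioctylamine/trichlorotrifluoroethane. Km and kcat came from Lineweaver-Burk plots. Relative efficiency is kcat/Km with D4TMP as 100%. Mean ± SD of three experiments.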

Test [2] relates to CCRF-CEM. In words: Activity of nucleoside diphosphate kinase from crude human CEM cell extract. The class given is cell-free. The gist of the method: (§1)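 CEM cell lysate (NP-40 lysis buffer, desalted on G-50) as enzyme source. Donors: 2 mM ATP for NDPK; 2 mM creatine phosphate for CK; 2 mM phosphoenolpyruvate for PK; for PGK, 1,3-bisphosphoglycerate made in situ by GAPDH. Activity in nmol/min/mg, normalized per unit (1 μmol ADP→ATP/min), then relative to D4TDP.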

For test [3], the system named is CCRF-CEM. In words: Activity of nucleoside diphosphate kinase from crude human CEM cell extract assessed as conversion of 1 umol of ADP to ATP per min. Type of test: cell-free. The method, boiled down:
as §1

The test system of test [4] is CCRF-CEM. As to the kind of experiment: Activity of nucleoside diphosphate kinase from crude human CEM cell extract assessed as phosphorylation efficiency relative to D4TDP. Type of test: cell-free. The gist of the method:
as §1

Test [5] deals with Nucleoside diphosphate kinase B (Homo sapiens) (UniProt P22392). As to the kind of experiment: Activity of human recombinant nm23H2 assessed as conversion of 1 umol of ADP to ATP per min. The gist of the method:
(§2)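 Recombinant human nm23-H1 and nm23-H2 (cloned from KB) and PGK (cloned from HepG2). Donor was 2 mM ATP for nm23; for PGK, 1,3-bisphosphoglycerate generated by GAPDH. Specific activity (nmol/min/mg) was normalized per unit (1 μmol ADP→ATP/min) and compared with D4TDP. Mean ± SD, n=3.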

For test [6] the target is unchanged. As to the kind of experiment: Activity of human recombinant nm23H2 assessed as phosphorylation efficiency relative to 4-ethynyl D4TDP. The conditions noted are these: in the assay text read “relative to D4TDP” for “relative to 4-ethynyl D4TDP”. The gist of the method: as §2
The species entered for test [7] is Homo sapiens. As to the kind of experiment: Activity of human recombinant 3-phosphoglycerate kinase. The method, boiled down: as §2
Test [8] is filed under the species Homo sapiens. As to the kind of experiment: Activity of human recombinant 3-phosphoglycerate kinase assessed as conversion of 1 umol of ADP to ATP per min. The gist of the method:
as §2

The species named for test [9] is Homo sapiens. As to the kind of experiment: Activity of human recombinant 3-phosphoglycerate kinase assessed as phosphorylation efficiency relative to 4-ethynyl D4TDP. Conditions: in the assay text read “relative to D4TDP” for “relative to 4-ethynyl D4TDP”. The method, boiled down:
as §2

For test [10], the system named is CCRF-CEM. In words: Activity of 3-phosphoglycerate kinase from crude human CEM cell extract. Type of test: cell-free. The method, boiled down: as §1
The subject of test [11] is CCRF-CEM. As to the kind of experiment: Activity of 3-phosphoglycerate kinase from crude human CEM cell extract assessed as conversion of 1 umol of ADP to ATP per min. The class given is cell-free. The gist of the method: as §1
The target of test [12] is Nucleoside diphosphate kinase A (Homo sapiens) (UniProt P15531). As to the kind of experiment: Activity of human recombinant nm23H1. The method, boiled down: as §2
The target is the same in test [13]. As to the kind of experiment: Activity of human recombinant nm23H1 assessed as conversion of 1 umol of ADP to ATP per min. The method, boiled down:
as §2

For test [14] the target is unchanged. As to the kind of experiment: Activity of human recombinant nm23H1 assessed as phosphorylation efficiency relative to 4-ethynyl D4TDP. The conditions noted are these: in the assay text read “relative to D4TDP” for “relative to 4-ethynyl D4TDP”. The method, boiled down:
as §2

The target in test [15] is Nucleoside diphosphate kinase B (Homo sapiens) (UniProt P22392). In words: Activity of human recombinant nm23H2. The gist of the method: as §2
Test [16] relates to CCRF-CEM. In words: Activity of 3-phosphoglycerate kinase from crude human CEM cell extract assessed as phosphorylation efficiency relative to D4TDP.
Test [17] has as its system CCRF-CEM. As to the kind of experiment: Activity of pyruvate kinase from crude human CEM cell extract assessed as conversion of 1 umol of ADP to ATP per min. The class given is cell-free. The method, boiled down:
as §1

Test [18] relates to CCRF-CEM. As to the kind of experiment: Activity of pyruvate kinase from crude human CEM cell extract. The class given is cell-free. The gist of the method: as §1
Test [19] deals with T1, Thymidylate kinase (Homo sapiens). In words: Ratio of Kcat to Km of human recombinant TMPK relative to D4TMP.
Test [20] concerns CCRF-CEM. In words: Activity of creatine kinase from crude human CEM cell extract. Type of test: cell-free. The method, boiled down: as §1
Test [21] has as its system CCRF-CEM. As to the kind of experiment: Activity of 3-phosphoglycerate kinase from crude human CEM cell extract assessed as phosphorylation efficiency relative to 4-ethynyl D4TDP. Conditions: in the assay text read “relative to D4TDP” for “relative to 4-ethynyl D4TDP”. The gist of the method:
as §1

In test [22] the target is T1, Thymidylate kinase (Homo sapiens). As to the kind of experiment: Activity of TMPK in human CEM cells assessed as level of triphosphate metabolites per 10^6 cells at 2 uM after 12 hrs. Type of test: cell-based. Conditions: CCRF-CEM. The method, boiled down:
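CEM cells at 10^6/ml in RPMI/10% FBS were exposed to 2 μM radiolabeled nucleoside (75 mCi/mmol) for 12 h. Cells were washed in cold PBS with 20 μM dipyridamole and extracted with 15% TCA on ice for 15 min. Extracts were neutralized with trioctylamine/trichlorotrifluoroethane (45:55). MP, DP and TP were resolved by HPLC, and radioactivity was converted to pmol/10^6 cells. Two independent experiments.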

Nucleoside diphosphate kinase B (Homo sapiens), sequence (P22392 whole entry): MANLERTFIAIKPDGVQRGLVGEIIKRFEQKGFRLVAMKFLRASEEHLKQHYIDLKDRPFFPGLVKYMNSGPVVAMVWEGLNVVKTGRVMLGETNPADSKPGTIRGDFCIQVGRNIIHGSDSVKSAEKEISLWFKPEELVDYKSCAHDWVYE
Nucleoside diphosphate kinase A (Homo sapiens), sequence (P15531 whole entry): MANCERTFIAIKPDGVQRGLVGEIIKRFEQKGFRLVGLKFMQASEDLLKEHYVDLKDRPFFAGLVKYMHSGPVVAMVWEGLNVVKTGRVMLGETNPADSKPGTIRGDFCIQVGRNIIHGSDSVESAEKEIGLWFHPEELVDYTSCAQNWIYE

With `C#C[C@@]1(COP(=O)(O)O)C=C[C@H](n2cc(C)c(=O)[nH]c2=O)O1`, in test [1], the Activity turned out to be 8.8%.

For `Cc1cn([C@H]2C[C@H](O)[C@@H](COP(=O)(O)OP(=O)(O)O)O2)c(=O)[nH]c1=O`, the Activity in [2] came to 2700 nmol/min/mg; in test [3], 1100 nmol; in test [4], 260000%; in test [5], 1000 nmol; in test [6], 83000%; in test [7], 137 nmol/min/mg. Besides, the Activity in test [8] worked out at 0.049 nmol; in test [9] it was 1300%; in test [10], 21 nmol/min/mg; in test [11] it was 2 nmol; in [12] it was 1.3e+06 nmol/min/mg; in test [13], 1000 nmol. Also, the Activity in test [14] stood at 89000%; in test [15], 1.4e+06 nmol/min/mg; in [16], 490%.

On to `Cc1cn([C@H]2C=C[C@@H](COP(=O)(O)OP(=O)(O)O)O2)c(=O)[nH]c1=O`, for which the Activity in test [2] is 1.1 nmol/min/mg; in test [3], 0.42 nmol; in test [5], 1.2 nmol; in test [7], 10 nmol/min/mg; in test [8], 0.0037 nmol; in test [17], 99 nmol. Also, the Activity in test [18] is 0.35 nmol/min/mg; in test [10], 4.2 nmol/min/mg; in [11] it was 0.4 nmol; in [12], 1500 nmol/min/mg; in test [13] it was 1.2 nmol; in test [15] it was 1700 nmol/min/mg.

Regarding `Cc1cn([C@H]2C[C@H](N=[N+]=[N-])[C@@H](COP(=O)(O)O)O2)c(=O)[nH]c1=O`, the Activity in test [19] was found to be 59%.

Consider `Cc1cn([C@H]2C[C@H](O)[C@@H](COP(=O)(O)O)O2)c(=O)[nH]c1=O`, for which the Activity in test [19] turned out to be 5600%.

Regarding `Nc1ncnc2c1ncn2[C@@H]1O[C@H](COP(=O)(O)OP(=O)(O)O)[C@@H](O)[C@H]1O`, the Activity in test [2] is 2500 nmol/min/mg; in test [20], 2.5 nmol/min/mg; in test [18], 3.6 nmol/min/mg; in [10] it was 10600 nmol/min/mg.

`Cc1cn([C@@H]2C[C@H](N=[N+]=[N-])[C@@H](COP(=O)(O)OP(=O)(O)O)O2)c(=O)[nH]c1=O`: the Activity in [2] was 0.018 nmol/min/mg; in [3], 0.007 nmol; in [4], 1.7%; in test [5] it was 0.1 nmol; in [6] it was 7.6%; in test [7], 14 nmol/min/mg. Also, the Activity in test [8] came out at 0.005 nmol; in test [9] it was 135%; in test [10], 0.26 nmol/min/mg; in test [11] it was 0.025 nmol; in test [21] it was 6.2%; in test [12], 107 nmol/min/mg. The values for the Activity in [13], in test [14] and in test [15] were 0.08 nmol, 7.2% and 131 nmol/min/mg, respectively.

For the molecule `Cc1cn([C@H]2C[C@H](N=[N+]=[N-])[C@@H](CO)O2)c(=O)[nH]c1=O`, the Activity in [22] was 0.27 pmol.
